Assay results from ChEMBL document CHEMBL1932972, “ent-Kaurane diterpenoids from Croton tonkinensis stimulate osteoblast differentiation” (J Nat Prod, 2011).
The source made the active and inactive calls.

Assays:
[1] = test system: C2C12; test: Induction of osteoblast differentiation in mouse C2C12 cells assessed as increase in ALP promoter activity at 10 uM measured 48 hrs by luciferase reporter gene analysis; assay type: functional, cell-based
How it was run: (§1)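 C2C12 cells seeded and grown 24 h, then transiently transfected (Ca3PO4 or Lipofectamine Plus) with ALP-, OC-, BSP- or OSE-luciferase reporter plus pCMV β-gal to normalise transfection efficiency. Treated at 10 μM. Luciferase read from cell lysates 48 h post-transfection; three independent experiments.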

[2] = test system: C2C12; test: Induction of osteoblast differentiation in mouse C2C12 cells assessed as increase in osteoclacin promoter activity at 10 uM measured 48 hrs by luciferase reporter gene analysis; assay type: functional, cell-based; how it was run: as §1
[3] = test system: C2C12; test: Induction of osteoblast differentiation in mouse C2C12 cells assessed as increase in of bone sialoprotein promoter activity at 10 uM measured 48 hrs by luciferase reporter gene analysis; assay type: functional, cell-based; how it was run: as §1
[4] = test system: C2C12; test: Induction of osteoblast differentiation in mouse C2C12 cells assessed as increase in OSE promoter activity at 10 uM measured 48 hrs by luciferase reporter gene analysis; assay type: functional, cell-based; how it was run: as §1
[5] = test system: C2C12; test: Induction of osteoblast differentiation in mouse C2C12 cells assessed as increase in ALP promoter activity measured 48 hrs by luciferase reporter gene analysis; assay type: functional, cell-based
How it was run: (§2)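 ALP- or OC-luciferase reporter transfected into C2C12 cells with pCMV β-gal control (Ca3PO4 or Lipofectamine Plus), after 24 h growth post-seeding. Dose-response at 1, 5 and 10 μM. Lysate luciferase activity measured 48 h later; three independent experiments.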

[6] = test system: C2C12; test: Induction of osteoblast differentiation in mouse C2C12 cells assessed as increase in osteoclacin promoter activity measured 48 hrs by luciferase reporter gene analysis; assay type: functional, cell-based; how it was run: as §2
[7] = test system: C2C12; test: Increase in ALP mRNA expression in mouse C2C12 cells by RT-PCR analysis; assay type: functional, cell-based
How it was run: (§3)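 C2C12 cells (DMEM, 20% FBS, 37 °C, 5% CO2) treated at 1, 5, 10 μM, with BMP2 as comparator. Total RNA extracted with TRIzol. cDNA made from 1 μg RNA using random primers. Semiquantitative RT-PCR for ALP and collagen type 1α with GAPDH reference, 28−30 cycles (94 °C 30 s, primer-specific annealing 30 s, 72 °C 30 s).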

[8] = test system: C2C12; test: Increase in collagen type 1 alpha mRNA expression in mouse C2C12 cells by RT-PCR analysis; assay type: functional, cell-based; how it was run: as §3
[9] = test system: C2C12; test: Induction of osteogenesis in mouse C2C12 cells assessed as increase in osteoblast differentiation-associated ALP level at 10 uM after 2 days in presence of 5 ng/mL BMP2

Measured: Activity

C=C1C[C@@]23CC[C@@H]4[C@@](C)(CO)CCC[C@@]4(C)[C@@H]2[C@@H](OC(C)=O)C[C@@H]1C3
active: [1] | [2] | [3] | [4] | [5] Dose-dependent effect | [6] Dose-dependent effect | [7] Dose-dependent effect | [8] Dose-dependent effect | [9]

C=C1C[C@]23C[C@H]1CC[C@H]2[C@]1(C)CCC[C@](C)(COC(C)=O)[C@H]1C[C@H]3O
active: [1] | [2] | [3] | [4] | [5] Dose-dependent effect | [6] Dose-dependent effect | [9]

C=C1C[C@@]23CC[C@@H]4[C@@](C)(COC(C)=O)CCC[C@@]4(C)[C@@H]2CC[C@@H]1[C@H]3O
active: [1] | [2] | [3] | [4] | [5] Dose-dependent effect | [6] Dose-dependent effect | [7] Dose-dependent effect | [8] Dose-dependent effect | [9]

C=C1C[C@@]23CC[C@@H]4[C@@](C)(COC(C)=O)CCC[C@@]4(C)[C@@H]2[C@H](O)C[C@@H]1C3
active: [1] | [2] | [3] | [4] | [5] Dose-dependent effect | [6] Dose-dependent effect | [7] Dose-dependent effect | [8] Dose-dependent effect | [9]
